Active and inactive are the calls of the source. No cut-off for these calls is given here.
Columns and labels:
[1] = molecular target: T1, Tyrosine-protein phosphatase non-receptor type 5 (Homo sapiens, UniProt P54829); assay: Binding affinity to human STEP PTP domain (281 to 563 residues) expressed in Escherichia coli BL21(DE3) by ITC
T1 sequence (P54829 whole entry): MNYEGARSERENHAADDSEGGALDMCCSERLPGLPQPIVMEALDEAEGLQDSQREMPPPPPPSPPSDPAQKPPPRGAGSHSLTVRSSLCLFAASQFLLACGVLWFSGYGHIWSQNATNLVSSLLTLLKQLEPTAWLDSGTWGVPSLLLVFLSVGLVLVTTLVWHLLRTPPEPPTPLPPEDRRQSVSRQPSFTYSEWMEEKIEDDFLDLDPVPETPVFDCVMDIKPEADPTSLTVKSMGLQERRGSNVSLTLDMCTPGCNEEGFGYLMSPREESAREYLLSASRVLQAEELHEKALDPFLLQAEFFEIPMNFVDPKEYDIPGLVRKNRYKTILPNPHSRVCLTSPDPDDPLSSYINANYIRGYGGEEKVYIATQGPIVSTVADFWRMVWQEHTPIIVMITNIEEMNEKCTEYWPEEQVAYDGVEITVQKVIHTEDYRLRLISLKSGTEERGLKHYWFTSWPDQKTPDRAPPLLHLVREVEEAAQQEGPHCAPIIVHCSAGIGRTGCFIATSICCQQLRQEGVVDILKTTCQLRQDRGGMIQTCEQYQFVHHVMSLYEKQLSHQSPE
Summary of the method: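 Desalted STEP PTP domain in 10 mM HEPES, 200 mM NaCl, 0.5 mM TCEP, pH 7.5. 200 μM protein titrated with 18 × 2 μL injections of 2 mM ligand at 25 °C. Single-site model fit gave ΔH, n, ΔS and Ka; mean ± SD of three independent titrations.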

[2] = molecular target: T2, Tyrosine-protein phosphatase non-receptor type 1 (Homo sapiens) (UniProt P18031); assay: Binding affinity to human PTP1B by 1H,15N TROSY NMR spectral analysis
T2 sequence (whole entry): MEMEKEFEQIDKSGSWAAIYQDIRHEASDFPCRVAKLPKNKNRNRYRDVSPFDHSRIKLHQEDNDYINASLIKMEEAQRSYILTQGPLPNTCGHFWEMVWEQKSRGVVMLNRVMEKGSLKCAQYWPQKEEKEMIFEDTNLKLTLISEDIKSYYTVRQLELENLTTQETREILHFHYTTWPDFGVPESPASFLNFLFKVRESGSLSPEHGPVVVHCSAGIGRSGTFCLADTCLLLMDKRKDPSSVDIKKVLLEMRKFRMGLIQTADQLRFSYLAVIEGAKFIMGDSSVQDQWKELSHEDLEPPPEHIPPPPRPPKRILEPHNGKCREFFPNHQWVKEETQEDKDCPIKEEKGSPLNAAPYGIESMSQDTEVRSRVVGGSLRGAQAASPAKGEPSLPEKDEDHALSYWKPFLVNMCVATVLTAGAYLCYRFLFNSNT

Homo sapiens [3] = species on record: Homo sapiens; assay: Activation of human STEP46 (197 to 565 residues) expressed in Escherichia coli BL21(DE3) using pFyn peptide substrate after 60 mins by RapidFire MS/MS assay relative to control
Summary of the method: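 Unlabeled Fyn peptide with STEP46 (50 nM final) and compound (500 μM final) in 50 mM HEPES, 0.02% Brij35, 1 mM DTT; 1 h at room temperature. Stopped with sodium orthovanadate (12 μM final), internal standard peptide added, dephosphorylation quantified by RapidFire MS/MS using MRM in positive mode.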

Homo sapiens [4] = species on record: Homo sapiens; assay: Activation of human STEP46 (197 to 565 residues) expressed in Escherichia coli BL21(DE3) at 1000 uM preincubated for 10 mins followed by DiFMUP substrate addition and measured at 1 min time interval for 30 mins by fluorescence assay relative to control
Summary of the method: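 STEP46 preincubated 10 min at room temperature with compound; reaction started with DiFMUP. Final: 100 nM STEP46, 1 μM DiFMUP, 50 mM HEPES, 0.02% Brij 35, 1 mM DTT, 5% DMSO. Fluorescence (ex 340/em 460 nm) every 1 min for 30 min at 37 °C; no-enzyme background subtracted. Linear slope expressed relative to enzyme without compound (100%).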

[5] = molecular target: T3, Tyrosine-protein phosphatase non-receptor type 2 (Homo sapiens) (UniProt P17706); assay: Activation of human TCPTP (2 to 345 residues) at 500 uM using biotin-Ahx-EDT-pY-Y-RKG-amide as substrate measured after 2 hrs by AlphaLISA assay
T3 sequence (whole entry): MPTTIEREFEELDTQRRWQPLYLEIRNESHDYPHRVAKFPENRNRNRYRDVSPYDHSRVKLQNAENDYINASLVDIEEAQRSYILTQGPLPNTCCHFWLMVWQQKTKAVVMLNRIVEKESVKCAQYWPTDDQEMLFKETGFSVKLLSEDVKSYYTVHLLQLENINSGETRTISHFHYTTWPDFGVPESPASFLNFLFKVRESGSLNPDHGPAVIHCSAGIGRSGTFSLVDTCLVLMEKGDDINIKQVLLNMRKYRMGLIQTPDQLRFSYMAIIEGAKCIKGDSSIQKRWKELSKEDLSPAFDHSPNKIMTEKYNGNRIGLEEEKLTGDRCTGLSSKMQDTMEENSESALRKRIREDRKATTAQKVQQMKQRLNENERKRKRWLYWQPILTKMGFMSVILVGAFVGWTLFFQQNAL
Summary of the method: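 In-house TC-PTP (2−345) at 500 pM final, preincubated 10 min at 24 °C with compound (up to 500 μM), then EDT-pY-Y-RKG-amide substrate (1.4 μM final); 1.5 h at 24 °C, stopped with 200 μM orthovanadate. Competition AlphaScreen with biotin-Ahx-EDT-pY-Y-RKG-amide (2.5 nM) and antibody 4G10 (500 pM), 2 h at 24 °C. Quantified from on-plate standard curve.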

[6] = molecular target: T2, Tyrosine-protein phosphatase non-receptor type 1 (Homo sapiens); assay: Activation of human PTP1B (1 to 405 residues) at 500 uM preincubated for 10 mins followed by pFYN substrate addition and measured after 1.5 hrs by AlphaLISA assay
Summary of the method: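 In-house PTP1B (1−405) at 500 pM final, preincubated 10 min at 24 °C with compound (up to 500 μM), then EDT-pY-Y-RKG-amide (1.4 μM final) or pFYN (20 μM final) added; 1.5 h at 24 °C, humidified. Stopped with 200 μM orthovanadate. Competition AlphaScreen using biotin-Ahx-EDT-pY-Y-RKG-amide (2.5 nM), anti-pTyr antibody 4G10 (500 pM), beads (5 μg/mL each), 2 h at 24 °C. Read against on-plate substrate standard curve.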

Homo sapiens [7] = species on record: Homo sapiens; assay: Binding affinity to human STEP46 (197 to 565 residues) expressed in Escherichia coli BL21(DE3) assessed as increase in melting temperature at 500 uM by SYPRO Orange dye based DSF
Summary of the method: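 STEP46 at 5 μM with 25× SYPRO Orange and 500 μM ligand (1% DMSO) in 20 mM HEPES pH 7.5, 50 mM NaCl, 1 mM TCEP, in duplicate. Heated 25 to 95 °C at 1 °C/min with reads every 0.5 °C. Tm taken from the minimum of the first-derivative curve; ΔTm relative to DMSO.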

- Kd [1]: 800 µM
- Activity [2]: inactive
- Activity (Homo sapiens [3]): 28%
- Activity (Homo sapiens [4]): 48%
- Activity [5]: inactive
- Activity [6]: inactive
- ΔTm (Homo sapiens [7]): 1.4 °C
SMILES: N=C(N)Nc1cc(C2CCNCC2)cc(C(F)(F)F)c1

Reference: ChEMBL document CHEMBL4308845, “Allosteric Activation of Striatal-Enriched Protein Tyrosine Phosphatase (STEP, PTPN5) by a Fragment-like Molecule” (J Med Chem, 2019)
